Data as given in ChEMBL document CHEMBL3351976, “Flexible, polymer-supported synthesis of sphingosine derivatives provides ceramides with enhanced biological activity” (Bioorg Med Chem, 2014).
pIC50: −log10 of the molar value.

Key:
[1] = Antiproliferative activity against rat PC12 cells after 24 hrs by Alamar blue assay; assay type: functional, cell-based, PC-12; settings: for pIC50: Rattus norvegicus, PC-12, 24 h, read-out: IC50; for IC50: pc-12
In short: (§1)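 Cells seeded at 5000 per well and preincubated 24 h at 37 °C/5% CO₂, then exposed to compounds in DMSO (final DMSO 0.5%; DMSO-only controls) at 6.25–200 µM for a further 24 h at 37 °C. Alamar Blue added to 10% final, fluorescence read (ex 535/em 590 nm) after 4 h and 24 h further incubation. IC50 from triplicates.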

[2] = Antiproliferative activity against human HL60 cells after 24 hrs by Alamar blue assay; assay type: functional, cell-based, HL-60; settings: for pIC50: Homo sapiens, HL-60, 24 h, read-out: IC50; for IC50: hl-60; in short: as §1
HepG2 = experiment: Antiproliferative activity against human HepG2 cells after 24 hrs by Alamar blue assay; assay type: functional, cell-based; settings: for pIC50: Homo sapiens, HepG2, 24 h, read-out: IC50; for IC50: hepg2; in short: as §1

| pIC50 (HepG2) | IC50 (HepG2) | SMILES | pIC50 [1] | pIC50 [2] | IC50 [1] | IC50 [2] |
| --- | --- | --- | --- | --- | --- | --- |
| 4.24 | – | CCCCCCCCCCCCC/C=C/[C@@H](O)[C@H](CO)NC(C)=O | 4.01 | 4.59 | – | – |
| 3.76 | – | CCCCCCCCCCCCC/C=C/C(=O)[C@H](CO)NC(C)=O | < 3.70 | 4.37 | – | – |
| 4.51 | – | CCCCCCCCc1ccc(/C=C/[C@@H](O)[C@H](CO)NC(C)=O)cc1 | 4.40 | 4.96 | – | – |
| – | ND(Unstable) | CC(=O)N[C@@H](CO)[C@H](O)/C=C/c1ccc(-c2ccccc2)cc1 | – | – | ND(Unstable) | ND(Unstable) |
| 4.19 | – | CCCCCCCCc1ccc(/C=C/C(=O)[C@H](CO)NC(C)=O)cc1 | 4.15 | – | – | ND(Unstable) |
| < 3.70 | – | CC(=O)N[C@@H](CO)C(=O)/C=C/c1ccccc1 | 4.38 | 4.32 | – | – |
| 4.39 | – | CC(=O)N[C@@H](CO)C(=O)/C=C/c1ccc(-c2ccccc2)cc1 | 4.23 | 4.30 | – | – |
| – | ND(Unstable) | CC(=O)N[C@@H](CO)[C@H](O)/C=C/c1ccccc1 | – | – | ND(Unstable) | ND(Unstable) |
